Source: ChEMBL document CHEMBL1158468, “Synthesis, structure-activity relationships, and in vivo evaluation of N3-phenylpyrazinones as novel corticotropin-releasing factor-1 (CRF1) receptor antagonists” (J Med Chem, 2009)

How the values were obtained:
[1] = target: T1, Corticotropin-releasing factor receptor 1 (Rattus norvegicus, UniProt P35353); assay: Displacement of [125I]Tyr-ovine-CRF from CRF1 receptor in rat frontal cortex homogenate by gamma counting; type: tissue-based
T1 sequence (P35353 whole entry): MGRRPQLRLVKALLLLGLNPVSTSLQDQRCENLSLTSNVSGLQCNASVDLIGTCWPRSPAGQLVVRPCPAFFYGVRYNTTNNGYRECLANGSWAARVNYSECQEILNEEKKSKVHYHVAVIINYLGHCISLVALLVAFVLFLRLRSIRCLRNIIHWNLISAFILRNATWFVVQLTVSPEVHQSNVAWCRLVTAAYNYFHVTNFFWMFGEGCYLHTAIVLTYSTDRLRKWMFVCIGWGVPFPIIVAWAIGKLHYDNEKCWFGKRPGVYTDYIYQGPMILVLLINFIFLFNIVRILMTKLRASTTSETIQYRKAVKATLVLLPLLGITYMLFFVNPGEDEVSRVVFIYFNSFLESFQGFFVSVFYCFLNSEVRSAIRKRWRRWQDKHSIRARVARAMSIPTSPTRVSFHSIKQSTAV
Summary of the method: (§1)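 Washed homogenates of frozen rat frontal cortex (CRF1, 25 μg/well) or porcine choroid plexus (CRF2, 10 μg/well) in 50 mM Hepes pH 7.0, 10 mM MgCl2, 2 mM EGTA, protease inhibitors, 0.005% Triton X-100. Ligand 150 pM 125I-ovine-CRF (CRF1) or 100 pM 125I-sauvagine (CRF2). Incubation 2 h at 21 °C, then filtration and gamma counting. Nonspecific binding: 1 μM CRF1 reference antagonist or 1 μM α-helical CRF(9-41). IC50 from 5- or 10-point curves by nonlinear regression.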

[2] = Displacement of [125I]sauvagine from CRF2 receptor in pig choroid plexus homogenate by gamma counting; type: tissue-based, Sus scrofa; summary of the method: as §1

| IC50 [1] [nM] | IC50 [2] [nM] | Compound |
| --- | --- | --- |
| 180 |  | CCc1cn([C@H](C)C2CC2)c(=O)c(Nc2ccc(OC)nc2C(F)(F)F)n1 |
| 16 |  | COCC(COC)n1cc(Cl)nc(Nc2c(C)cc(C)cc2C)c1=O |
| 1.8 |  | COc1ccc(Nc2nc(Cl)cn([C@H](C)C3CC3)c2=O)c(C(F)(F)F)n1 |
| 1.7 |  | COC[C@@H](C)n1cc(Cl)nc(Nc2cc(C)c(OC)cc2C)c1=O |
| 0.52 |  | CC[C@H](C1CC1)n1cc(Cl)nc(Nc2c(C)cc(OC)cc2C)c1=O |
| 280 |  | COC[C@@H](C1CC1)n1cc(Cl)nc(Nc2cc(C)c(O)cc2C)c1=O |
| 19 |  | COc1cc(Br)c2c(c1)OCCN2c1nc(Cl)cn([C@H](C)C2CC2)c1=O |
| 0.53 |  | CC[C@H](C1CC1)n1cc(Cl)nc(Nc2c(C)cc(Cl)cc2Cl)c1=O |
| 10 |  | COc1cc(C)c(Nc2nc(Cl)cn([C@@H](CO)C3CC3)c2=O)cc1C |
| 0.59 |  | CC[C@H](COC)n1cc(Cl)nc(Nc2cc(C)c(OC)cc2C)c1=O |
| 2.4 |  | CC[C@H](C1CC1)n1cc(Cl)nc(Nc2cc(C)c(C)cc2C)c1=O |
| 2.8 |  | CCC(C1CC1)n1cc(Cl)nc(Nc2c(Cl)cc(C#N)cc2Cl)c1=O (single isomer, unassigned) |
| 5.6 |  | C#Cc1cn([C@H](C)C2CC2)c(=O)c(Nc2ccc(OC)nc2C(F)(F)F)n1 |
| 1.7 |  | Cc1cc(C)c(Nc2nc(Cl)cn([C@H](C)C3CC3)c2=O)c(C)c1 |
| 4.6 |  | CC[C@H](C1CC1)n1cc(Cl)nc(N(CC)c2c(C)cc(C)cc2C)c1=O |
| 2.9 |  | CCC(CC)n1cc(Cl)nc(Nc2c(C)cc(C)cc2C)c1=O |
| 0.94 |  | COc1cc(Br)c2c(c1)CCN2c1nc(Cl)cn([C@H](C)C2CC2)c1=O |
| 12 |  | COC[C@@H](C)n1cc(Cl)nc(Nc2c(C)cc(C)cc2C)c1=O |
| 76 |  | CCC(CC)Cn1cc(Cl)nc(Nc2cc(C)c(OC)cc2C)c1=O |
| 910 |  | COC[C@@H](C1CC1)n1cc(Cl)nc(Nc2cc(C)c(OCc3ccccc3)cc2C)c1=O |
| 1.2 |  | CC[C@H](C1CC1)n1cc(Cl)nc(Nc2c(Cl)cc(C#N)cc2Cl)c1=O |
| 1.3 |  | COC[C@@H](C1CC1)n1cc(Cl)nc(Nc2c(C)cc(C)cc2C)c1=O |
| 1.5 |  | CC[C@H](C1CC1)n1cc(Cl)nc(N(CC)c2cc(C)c(C)cc2C)c1=O |
| 1200 |  | C=Cc1cn([C@H](C)C2CC2)c(=O)c(Nc2ccc(OC)nc2C(F)(F)F)n1 |
| 0.29 | > 10000 | COC[C@H](C1CC1)n1cc(Cl)nc(Nc2cc(C)c(OC)cc2C)c1=O |
